Published values gathered from unrelated publications.
Compare with care: the assays were run in different laboratories.
gyrA: DNA gyrase subunit A (gyrA, Escherichia coli K-12, UniProt P0AES4)
OPRD1: Delta-type opioid receptor (OPRD1, Homo sapiens, UniProt P41143)
gag-pol reverse transcriptase: Gag-Pol polyprotein, reverse transcriptase (gag-pol, Human immunodeficiency virus 1, UniProt P03366)
HTR3A: 5-hydroxytryptamine receptor 3A (HTR3A, Homo sapiens, UniProt P46098)

Cc1cc(C#N)ccc1C(=O)Nc1ccc(C(=O)N[C@@H](CC(N)=O)C(=O)Nc2ccc(C(=O)Nc3ccc(C(=O)Nc4ccc(C(=O)O)cc4)c(O)c3OC(C)C)cc2)cc1  IC50 (gyrA; enzyme activity; inhibitor): 1700 nM
CNc1nc(C#Cc2ccccc2)nc2c1ncn2[C@H]1[C@H](O)[C@H](O)[C@@H]2C[C@@H]21  Ki (OPRD1; ligand displacement; radioligand): > 10000 nM
Cc1ccc(S(=O)(=O)NCCCCCNC(=O)c2[nH]c3ccc(Cl)cc3c2S(=O)(=O)c2cc(C)cc(C)c2)cc1  IC50 (gag-pol reverse transcriptase; enzyme activity; inhibitor; ELISA): 130 nM
CC(C)Oc1c(NC(=O)c2ccc(NC(=O)[C@H](CC(N)=O)NC(=O)c3ccc(NC(=O)c4ccc([N+](=O)[O-])c(OC(C)C)c4O)cc3)cc2)ccc(C(=O)Nc2ccc(C(=O)O)cc2)c1O  IC50 (gyrA; enzyme activity; inhibitor): > 50000 nM
CCCCN1CCC(COC(=O)c2ccc(N)c(OCF)c2)CC1  Ki (HTR3A; cell-free assay; radioligand): > 10000 nM
CC1=C(/C=C/C2=CCC[C@]3(C)[C@@H]([C@H](C)CCCC(C)(C)O)CC[C@@H]23)C[C@@H](O)CC1  EC50 (Oxysterols receptor LXR-alpha (NR1H3, Homo sapiens, UniProt Q13133); coactivator recruitment; agonist; TR-FRET): 10 to 100 nM
N#Cc1ccc(Nc2nc(N)cc(Oc3c(F)cc(-c4ccc(C#N)c(F)c4)cc3F)n2)cc1  IC50 (gag-pol reverse transcriptase; enzyme activity; inhibitor): 40 nM
CC(C)Oc1c(-n2cc(-c3ccc(NC(=O)C(CC(N)=O)NC(=O)c4ccc(NC(=O)c5ccc(C#N)cc5)cc4)cc3)nn2)ccc(C(=O)Nc2ccc(C(=O)O)cc2)c1O (centres unmarked)  IC50 (gyrA; enzyme activity; inhibitor): 1500 nM
CNc1nc(C#Cc2ccc(Br)s2)nc2c1ncn2[C@H]1[C@H](O)[C@H](O)[C@]2(C(=O)OC)C[C@H]12  Ki (OPRD1; ligand displacement; radioligand): > 10000 nM
Cc1cc(C)cc(S(=O)(=O)c2c(C(=O)NCCCNS(=O)(=O)c3ccc(C#N)cc3)[nH]c3ccc(Cl)cc23)c1  IC50 (gag-pol reverse transcriptase; enzyme activity; inhibitor; ELISA): 100 nM
CNc1nc(C#Cc2ccc(Cl)s2)nc2c1ncn2[C@H]1[C@H](O)[C@H](O)[C@]2(C(=O)OC(C)C)C[C@H]12  Ki (OPRD1; ligand displacement; radioligand): > 10000 nM
CC(C)COc1c(NC(=O)c2ccc(NC(=O)[C@H](CC(N)=O)NC(=O)c3ccc(NC(=O)c4ccc([N+](=O)[O-])cc4)cc3)cc2)ccc(C(=O)Nc2ccc(C(=O)O)cc2)c1O  IC50 (gyrA; enzyme activity; inhibitor): 900 nM
CCn1c(-c2nc3cc(C(=O)N4CCC[C@@H](N)C4)cc(OC)c3n2C)cc2cccnc21  EC50 (HTR3A; calcium signal; agonist): > 50100 nM
CNc1nc(C#Cc2ccc(Cl)s2)nc2c1ncn2[C@H]1[C@H](O)[C@H](O)[C@]2(C(=O)NCCN)C[C@H]12  Ki (OPRD1; ligand displacement; radioligand): > 10000 nM
N#Cc1ccc(COc2cccc(C3CCN(Cc4nc5ccc(C(=O)O)cc5n4C[C@@H]4CCO4)CC3)n2)c(F)c1  EC50 (Gastric inhibitory polypeptide receptor (GIPR, Homo sapiens, UniProt P48546); cAMP; agonist): > 10000 nM
Cc1cc(C)cc(S(=O)(=O)c2c(C(=O)NCCNS(=O)(=O)c3ccc(F)cc3)[nH]c3ccc(Cl)cc23)c1  IC50 (gag-pol reverse transcriptase; enzyme activity; inhibitor; ELISA): 66 nM
CC(C)Oc1c(NC(=O)c2ccc(NC(=O)[C@H](CC(N)=O)NC(=O)c3ccc(NC(=O)c4ccc(C#N)s4)cc3)cc2)ccc(C(=O)Nc2ccc(C(=O)O)cc2)c1O  IC50 (gyrA; enzyme activity; inhibitor): 500 nM
CNC(=O)[C@@]12C[C@@H]1[C@@H](n1cnc3c(NC)nc(C#Cc4ccc(F)c(F)c4)nc31)[C@H](O)[C@@H]2O  Ki (OPRD1; ligand displacement; radioligand): > 10000 nM
Cc1cc(C)cc(S(=O)(=O)c2c(C(=O)NCCCCNS(=O)(=O)c3ccc(Cl)cc3)[nH]c3ccc(Cl)cc23)c1  IC50 (gag-pol reverse transcriptase; enzyme activity; inhibitor; ELISA): 94 nM
CC(C)Oc1c(N)ccc(C(=O)Nc2ccc(C(=O)N[C@@H](CC(N)=O)C(=O)Nc3ccc(C(=O)Nc4ccc(C(=O)Nc5ccc(C(=O)O)cc5)c(O)c4OC(C)C)cc3)cc2)c1O  IC50 (gyrA; enzyme activity; inhibitor): 50000 nM
Cc1cc(C)cc(S(=O)(=O)c2c(C(=O)NCCCCNS(=O)(=O)c3ccc(C#N)cc3)[nH]c3ccc(Cl)cc23)c1  IC50 (gag-pol reverse transcriptase; enzyme activity; inhibitor; ELISA): 120 nM
O[C@@H]1[C@H](O)[C@@H]2C[C@@H]2[C@H]1n1cnc2c(NCCc3ccccc3)nc(C#Cc3ccccc3)nc21  Ki (OPRD1; ligand displacement; radioligand): > 10000 nM
Cc1cc(C)cc(S(=O)(=O)c2c(C(=O)NCCCNS(=O)(=O)c3ccc([N+](=O)[O-])cc3)[nH]c3ccc(Cl)cc23)c1  IC50 (gag-pol reverse transcriptase; enzyme activity; inhibitor; ELISA): 120 nM
N#Cc1ccc(Nc2nc(N)cc(Oc3ccc(-c4cccc(C#N)c4)cc3F)n2)cc1  IC50 (gag-pol reverse transcriptase; enzyme activity; inhibitor): 340 nM
Cc1cc(C)cc(S(=O)(=O)c2c(C(=O)NCCCCCNS(=O)(=O)c3cccnc3)[nH]c3ccc(Cl)cc23)c1  IC50 (gag-pol reverse transcriptase; enzyme activity; inhibitor; ELISA): 95 nM
O[C@@H]1[C@H](O)[C@@H]2C[C@@H]2[C@H]1n1cnc2c(NCC(c3ccccc3)c3ccccc3)nc(C#Cc3ccccc3)nc21  Ki (OPRD1; ligand displacement; radioligand): > 10000 nM
